83 variants from the RNAGym collection of RNA variant scans (doi:10.1038/s41586-018-0170-7) can be followed below.

B1: tRNA (parent)
chain: GUUCCGUUGGCGUAAUGGUAACGCGUCUCCCUCCUAAGGAGAAGACUGCGGGUUCGAGUCCCGUACGGAACG

The data set covers variants of B1. The experiment in a line: yeast fitness, log relative to wild type (ln ratio); higher = fitter; tRNA-Arg(CCU), competitive growth, 37 C, 1 M NaCl. Summed up: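 Fitness is the natural log of each genotype's generations divided by the wild type's. Generations were derived as OD-scaled log2 output/input frequency from 125 bp paired-end Illumina counts, weighting replicates by inverse variance. Pools of the tRNA-Arg(CCU) variant library, on a HIS3 centromeric plasmid in BY4742 lacking the chromosomal gene, grew ~6.5 generations (~26.5 h) in SC-HIS 1M NaCl at 37 °C after 4 generations in SC-HIS at 30 °C.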
Consider U2G G6U C27U A43C A70G, for which the “yeast fitness (ln)” value was -0.232.

As for G6A C27U A43C, the “yeast fitness (ln)” value is -0.131.

As to U2G G6U C66A A70G C71U, the “yeast fitness (ln)” value was -0.249.

With U2G G6U C46U A70U, the “yeast fitness (ln)” value was -0.0198.

For the variant U2G G6U C46U A70G, the “yeast fitness (ln)” value was -0.104.

Consider U2G G6U C27U A43C A69G A70U C71U, for which the “yeast fitness (ln)” value is -0.484.

As for G6A A43C C66U A69G A70G, the “yeast fitness (ln)” value is -0.35.

Regarding G6A A43C C66U A69G A70U, the “yeast fitness (ln)” value is -0.3.

Turning to U2G G6U C27U A43C C66U A69G, the “yeast fitness (ln)” value is -0.31.

With U2G G6U C66U A69G A70G C71U, the “yeast fitness (ln)” value was -0.235.

Take U2G G6U A43C C71U: the “yeast fitness (ln)” value is -0.17.

For U2G G6U C27U C46U, the “yeast fitness (ln)” value was -0.1.

For the variant U2G G6U A43C C66U C71U, the “yeast fitness (ln)” value is -0.405.

For the variant U2G G6U C66A A70U C71U, the “yeast fitness (ln)” value is -0.0189.

Turning to U2G G6U A43C C46U C66U A70U C71U, the “yeast fitness (ln)” value was -0.22.

U2G G6U C66A A69G A70G C71U: the “yeast fitness (ln)” value is -0.158.

In the case of U2G G6U C46U C66U A69G A70G C71U, the “yeast fitness (ln)” value was -0.231.

Turning to U2G G6U A70U, the “yeast fitness (ln)” value is -0.0383.

For U2G G6U A70G, the “yeast fitness (ln)” value was -0.0649.

Regarding U2G G6U C46U C66A A69G C71U, the “yeast fitness (ln)” value is -0.185.

For the variant U2G G6U C27U C71U, the “yeast fitness (ln)” value was -0.218.

On to G6A A43C A70G, for which the “yeast fitness (ln)” value is -0.223.

Take G6A A43C A70U: the “yeast fitness (ln)” value is -0.143.

G6A C27U A43C A70G C71U: the “yeast fitness (ln)” value is -0.304.

As to U2G G6U C27U A70U C71U, the “yeast fitness (ln)” value is -0.227.

Take G6A A69G C71U: the “yeast fitness (ln)” value is -0.134.

As to U2G G6U C27U C46U A69G A70U, the “yeast fitness (ln)” value was -0.153.

Take U2G G6U C27U C46U A69G A70G: the “yeast fitness (ln)” value was -0.191.

For the variant G6A A43C C46U C66U C71U, the “yeast fitness (ln)” value was -0.12.

With G6A A43C A69G A70U, the “yeast fitness (ln)” value was -0.224.

G6A A43C A69G A70G: the “yeast fitness (ln)” value was -0.26.

As for U2G G6U C27U A43C C46U A70U, the “yeast fitness (ln)” value was -0.156.

Take U2G G6U C27U A43C C46U A70G: the “yeast fitness (ln)” value is -0.208.

With G6A A43C C66U A69G C71U, the “yeast fitness (ln)” value was -0.51.

For U2G G6U C46U C66A A70U C71U, the “yeast fitness (ln)” value was -0.0156.

As for U2G G6U C46U A69G, the “yeast fitness (ln)” value is -0.157.

As for G6A A43C C46U C66A A70U C71U, the “yeast fitness (ln)” value is -0.312.

On to U2G G6U C27U A43C C46U C66A A70U, for which the “yeast fitness (ln)” value is -0.017.

With U2G G6U C27U A43C C46U C66A A70G, the “yeast fitness (ln)” value is -0.21.

Take U2G G6U A69G: the “yeast fitness (ln)” value was -0.176.

U2G G6U A43C C46U A69G C71U: the “yeast fitness (ln)” value was -0.221.

As for U2G G6U A43C C66A A69G A70U C71U, the “yeast fitness (ln)” value is -0.355.

Take G6A A43C C66A A70G C71U: the “yeast fitness (ln)” value is -0.275.

Consider U2G G6U C27U A70G, for which the “yeast fitness (ln)” value was -0.211.

Take U2G G6U C27U A70U: the “yeast fitness (ln)” value was -0.397.

Consider U2G G6U C46U C71U, for which the “yeast fitness (ln)” value was -0.134.

With U2G G6U C27U C46U C66A A69G A70U, the “yeast fitness (ln)” value was -0.0283.

As to U2G G6U C27U C46U C66A A69G A70G, the “yeast fitness (ln)” value was -0.214.

Consider U2G G6U C27U C66U A69G A70U C71U, for which the “yeast fitness (ln)” value was -0.439.

As to G6A A43C, the “yeast fitness (ln)” value was -0.0714.

With U2G G6U C27U C66U A69G A70G C71U, the “yeast fitness (ln)” value is -0.273.

Take U2G G6U A43C C66A A69G A70G: the “yeast fitness (ln)” value is -0.256.

In the case of U2G G6U A43C C66A A69G A70U, the “yeast fitness (ln)” value is -0.185.

Take G6A A43C C66U A69G A70G C71U: the “yeast fitness (ln)” value was -0.261.

For U2G G6U C46U C66U A69G A70U C71U, the “yeast fitness (ln)” value is -0.39.

For U2G G6U C27U A43C C46U A70G C71U, the “yeast fitness (ln)” value is -0.295.

With U2G G6U C27U A43C C66A A69G A70G, the “yeast fitness (ln)” value was -0.219.

As to U2G G6U C27U A43C C66A A69G A70U, the “yeast fitness (ln)” value was -0.315.

Regarding U2G G6U A43C C46U C66U A70G, the “yeast fitness (ln)” value was -0.185.

U2G G6U A43C C46U C66U A70U: the “yeast fitness (ln)” value was -0.263.

For U2G G6U A43C C66U A70G, the “yeast fitness (ln)” value was -0.338.

U2G G6U A43C C66U A70U: the “yeast fitness (ln)” value was -0.279.

Turning to U2G G6U C27U C46U C66U A69G A70G, the “yeast fitness (ln)” value is -0.277.

U2G G6U C27U C46U C66U A69G A70U: the “yeast fitness (ln)” value was -0.238.

U2G G6U C46U C66U A69G C71U: the “yeast fitness (ln)” value was -0.252.

Regarding U2G G6U C46U A70G C71U, the “yeast fitness (ln)” value is -0.165.

In the case of U2G G6U C27U C66A C71U, the “yeast fitness (ln)” value is -0.168.

For the variant U2G G6U C27U A43C C46U C66A C71U, the “yeast fitness (ln)” value is -0.363.

Consider U2G G6U C27U C46U C66U C71U, for which the “yeast fitness (ln)” value was -0.246.

As for U2G G6U C66U A69G C71U, the “yeast fitness (ln)” value was -0.239.

On to G6A A43C C46U A69G A70G, for which the “yeast fitness (ln)” value is -0.216.

For the variant G6A A43C C46U A69G A70U, the “yeast fitness (ln)” value was -0.124.

With U2G G6U A43C C46U C66U A69G A70G C71U, the “yeast fitness (ln)” value is -0.348.

U2G G6U C27U C66U C71U: the “yeast fitness (ln)” value is -0.31.

On to U2G G6U C27U A43C C66A A70G, for which the “yeast fitness (ln)” value is -0.214.

Take U2G G6U C27U A43C C66A A70U: the “yeast fitness (ln)” value was -0.0378.

Regarding G6A A43C C66U C71U, the “yeast fitness (ln)” value was -0.335.

Turning to G6A A43C A69G C71U, the “yeast fitness (ln)” value is -0.29.

Turning to G6A A43C C66A A70U C71U, the “yeast fitness (ln)” value is -0.395.

For U2G G6U C66U A70G, the “yeast fitness (ln)” value was -0.154.

With U2G G6U C66U A70U, the “yeast fitness (ln)” value is -0.0342.

Regarding U2G G6U C27U A43C C66U A70G C71U, the “yeast fitness (ln)” value was -0.316.

Turning to U2G G6U A43C C46U C66A A69G A70G C71U, the “yeast fitness (ln)” value is -0.228.
